Assay outcomes (PubChem)
Rows were chosen to be rich in hits. Some 1.9% of all compounds tested hit in one or more screens of this group.
LYP inh 2 – inhibitors of human LYP (PTPN22) phosphatase; inhibition, % at 2 µM; recombinant LYP catalytic domain, DiFMUP fluorescence; 96,000 tested, 0.21% active;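 active means inhibition at 2 µM at or above a set limit, the screen mean plus 3 SD, cut at about 24% in these data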
Target sequence (Q9Y2R2 whole entry, looked up, the tested form may be a part): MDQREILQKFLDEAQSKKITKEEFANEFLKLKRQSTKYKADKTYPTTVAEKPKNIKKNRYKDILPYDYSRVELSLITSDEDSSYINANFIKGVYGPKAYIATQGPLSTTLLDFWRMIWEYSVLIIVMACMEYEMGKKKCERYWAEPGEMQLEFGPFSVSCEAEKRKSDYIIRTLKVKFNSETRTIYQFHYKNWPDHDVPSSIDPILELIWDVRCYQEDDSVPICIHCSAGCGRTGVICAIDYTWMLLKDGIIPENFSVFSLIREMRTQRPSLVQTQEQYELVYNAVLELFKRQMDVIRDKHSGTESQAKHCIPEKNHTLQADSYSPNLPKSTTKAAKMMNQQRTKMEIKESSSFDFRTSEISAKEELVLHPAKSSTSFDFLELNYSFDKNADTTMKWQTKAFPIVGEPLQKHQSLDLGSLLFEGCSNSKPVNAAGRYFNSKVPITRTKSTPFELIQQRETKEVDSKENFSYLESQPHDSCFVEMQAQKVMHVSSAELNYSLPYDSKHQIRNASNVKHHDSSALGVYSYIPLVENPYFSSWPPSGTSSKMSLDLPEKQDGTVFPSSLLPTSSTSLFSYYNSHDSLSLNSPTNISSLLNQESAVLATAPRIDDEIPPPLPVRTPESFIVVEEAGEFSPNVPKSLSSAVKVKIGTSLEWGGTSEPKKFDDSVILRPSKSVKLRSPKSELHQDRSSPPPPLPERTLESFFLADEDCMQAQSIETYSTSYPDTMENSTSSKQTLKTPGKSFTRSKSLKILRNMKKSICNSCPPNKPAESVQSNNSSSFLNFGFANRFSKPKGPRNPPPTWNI
FAK inh – blocks human focal adhesion kinase activity. 97,000 tested, 0.84% active. Q05397. inhibition, %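 (tested at 7 µM)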. biochemical FAK kinase activity assay. AID 727; in the data active means inhibition above about 19%
LYP act – increases human PTPN22 phosphatase activity. Q9Y2R2. recombinant LYP, DiFMUP fluorescence; 0 = plate median, 100 = signal doubled. activation, % at 2 µM. 96,000 tested, 0.11% active;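 active means activation at 2 µM above a set limit, the mean plus 5 SD, cut at about 37% in these data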
HIV Rev-RRE inh – disrupts HIV-1 Rev binding to RRE RNA. Rev peptide-RRE RNA binding, FRET. inhibition, % at 8 µM. 97,000 tested, 0.79% active. P05866;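 active means inhibition above the screen-wide mean plus 3 SD, cut at about 35% in these data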
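Test system: Cy5-tagged RRE RNA duplex with fluorescein-tagged Rev peptide | Read-out: % inhibition of FRET ratio versus controls | Probe or stimulus: Labelled Rev peptide | Incubation: 5 min RNA-compound premix plus 15 min binding step, 25 °C | Technique: FRET fluorescence readout | Benchmarks: DMSO low control, neomycin B high control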
EphB4 antag – EphB4-ephrin-B2 interaction antagonism; AID 720; 97,000 tested, 0.15% active; inhibition, % at 7 µM; P54760; EphB4 LBD / TNYL-RAW-Alexa532 peptide, fluorescence polarization;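 active means inhibition above the screen-wide mean inhibition plus 3 SD, cut at about 15% in these data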
Numbers stand for hits; - = inactive; [ ] = remark or other dose.

SMILES	LYP inh 2	FAK inh	LYP act	HIV Rev-RRE inh	EphB4 antag
Cc1ccc2cc3cc(C(=O)N(CC(=O)NC4CCCC4)c4cccc(C)c4C)sc3nc2c1	-	-	-	-	-
Cc1nc(S/C(=C/c2ccc(-c3cccc(Cl)c3)o2)C(=O)O)n[nH]1	24	-	-	-	-
COc1ccc(C2C(C(=O)Nc3ccccc3)=C(C)Nc3nc(CCCO)nn32)cc1 (configuration not stated)	-	-	-	-	-
Cc1ccc(S(=O)(=O)Nc2nc3ccccc3nc2NCc2ccco2)cc1	-	-	-	46	-
CCc1nnc(NC=C2C(=O)OC(C)(C)OC2=O)s1	-	-	-	-	-
COc1ccc(C2C(=O)N(C3CCCCC3)CC(=O)N2C2CCCCC2)cc1 (configuration not stated)	25	-	-	-	-
N#C/C(=C/c1ccc(N2CCOCC2)o1)c1ccc(Cl)cc1	-	-	-	113[fluorescence artefact?]	-
Cc1[nH]n(-c2ccccc2)c(=O)c1Sc1ccc(Cl)cc1	-	-	-	-	-
Cn1cccc1P(=O)(c1cccn1C)c1cccn1C	-	-	-	-	-
COc1cc(-c2nnc(Sc3ccc(C(F)(F)F)cc3[N+](=O)[O-])o2)cc(OC)c1OC	-	-	-	-	-
CCCCNC(=O)C1C2C=CC3(CN(Cc4ccccc4Cl)C(=O)C13)O2 (configuration not stated)	-	-	-	-	16
O=C(O)CC(C(=O)O)N1C(=O)/C(=C/c2ccc(-c3nc4ccccc4s3)o2)SC1=S (configuration not stated)	-	-	-	52	-
Cc1cc(C(=O)CSc2nnc(Nc3ccccc3F)s2)c(C)n1CC1CCCO1 (configuration not stated)	-	-	-	-	15
Cc1ccccc1Cn1ccc(NC(=O)CCSc2nc(-c3ccco3)cc(C(F)(F)F)n2)n1	25	-	-	-	-
COc1ccc(-c2csc(Nc3cccnc3)n2)cc1OC	-	-	-	-	-
Cc1ccc(-c2nc(CSCC(=O)NCc3cccnc3)c(C)o2)cc1	-	-	-	-	-
Cc1ccc(S(=O)(=O)c2c(N)n(Cc3ccco3)c3nc4ccccc4nc23)cc1	-	-	-	60	-
COc1ccccc1N1CCN(S(=O)(=O)c2ccc3c4c(cccc24)C(=O)N3C)CC1	-	-	-	-	-
CC(=N/O)/C(=N\O)c1ccc(C)o1	-	-	-	-	-
Cc1ccc(Cn2c(SCCN3CCCCC3)nc3c2c(=O)n(C)c(=O)n3C)cc1	-	-	-	-	16
O=C1C(Cl)=C(NCC2CCCO2)C(=O)N1CCc1ccccc1 (configuration not stated)	-	-	-	-	-
Cn1c(=O)c2c(nc(SCC(=O)N(C3CCCCC3)C3CCCCC3)n2C)n(C)c1=O	-	-	-	-	-
COc1ccc(C2C=C(c3cccs3)Nc3nc(CCCO)nn32)cc1 (configuration not stated)	-	-	-	129[fluorescence artefact?]	-
CCOC(=O)C1=C(CSc2nc3c(cc2C#N)CN(C)CC3)OC(N)=C(C#N)C1c1ccc(Cl)cc1 (configuration not stated)	-	-	-	58	-
O=C(Nc1cccc(Cl)c1)c1ccc(-n2cncn2)c([N+](=O)[O-])c1	-	-	-	-	-
SMILES	LYP inh 2	FAK inh	LYP act	HIV Rev-RRE inh	EphB4 antag
O=c1oc2c3c4c(cc2c2c1CCC2)OCCN4CCC3	-	-	-	-	-
COc1ccc(-c2c3c(nc4sc5c(Cl)nc(C)nc5c24)CCC3)cc1	-	-	-	-	-
O=C1NC(=S)N/C1=C/c1cc([N+](=O)[O-])ccc1O	-	-	-	111[fluorescence artefact?]	-
CC(C)C(=O)Nc1nnc(CCN2CCCCC2)s1	-	-	-	-	-
CCOC(=O)CCSc1nc(C(C)(C)C)cc(C(F)(F)F)c1C#N	-	-	-	-	-
Cc1c(C(=O)N2CCOCC2)sc2ncnc(N3CCc4ccccc4C3)c12	-	-	-	-	-
O=C1/C(=C/Nc2ccc3c(c2)OCO3)CCc2ccccc21	-	-	-	46	-
Cc1ccc(C)c(S(=O)(=O)N2CCN(C(=O)Cn3c(C(F)(F)F)nc4ccccc43)CC2)c1	-	-	-	-	-
CN(C)/N=C/C=C1\CC/C(=C\c2ccc(Br)cc2)C1=O	-	-	-	72	-
CC1(C)CC(=O)C2=C(C1)OC1=C(C(=O)CC(C)(C)C1)C2c1ccc(O)cc1O	-	-	-	94[fluorescence artefact?]	-
N#C/C(C(=O)N1CCOCC1)=C1/SC(Cc2ccccc2)C(=O)N1c1ccccc1 (configuration not stated)	-	-	-	44	-
O=C(N/N=C/c1ccc(-c2cccc(C(F)(F)F)c2)o1)c1ccccc1Br	-	-	-	60	-
COCCN1C(=O)c2ccccc2C(C(=O)N2CCN(c3ccccn3)CC2)C1c1ccc(F)cc1 (configuration not stated)	-	-	-	-	-
O=c1cc(N2CCCCC2)c(-c2ccccc2)nn1Cc1c(Cl)cccc1Cl	-	-	-	-	-
CC(Cc1cccs1)NC(=O)Nc1ccc(Cl)c(Cl)c1 (configuration not stated)	-	-	-	-	-
Cc1c(OCc2ccc(C(=O)O)o2)ccc2c3c(c(=O)oc12)CCC3	-	-	-	-	-
Cc1ccc(C)c2nc3sc(C(=O)N4CCCc5ccccc54)c(N)c3cc12	-	-	-	62	-
CCOC(=O)/C(=C\Nc1ccccc1C(F)(F)F)Sc1ncc(C(F)(F)F)cc1Cl	-	-	-	-	-
CN(c1ccccc1C(=O)Nc1ccccc1C(=O)NCc1ccco1)S(C)(=O)=O	-	-	-	-	15
O=S1(=O)CCC(SCc2nc3sccn3c2Br)C1 (configuration not stated)	-	-	-	-	-
CC1C/C(=C/c2cccn2C)C(=O)/C(=C/c2cccn2C)C1 (configuration not stated)	-	-	-	136[fluorescence artefact?]	-
CC1=Nc2ccccc2/C1=C/c1sc(=N)n(-c2nccs2)c1O	-	-	-	62	-
Cc1nnc(SCC(=O)NC2CC2)n1CCc1ccccc1	-	-	-	-	-
CCOc1ccccc1NC(=O)c1ccc(F)c(S(=O)(=O)N2CCC3(CC2)OCCO3)c1	-	-	-	-	-
CCOC(=O)Cn1ncc(-c2ccccc2)c1N	-	-	-	-	-
SMILES	LYP inh 2	FAK inh	LYP act	HIV Rev-RRE inh	EphB4 antag
COc1ccc(N/N=C(/Oc2ccc([N+](=O)[O-])cc2)C(C)=O)cc1	-	-	-	-	-
O=C(O)CCN1C(=O)/C(=C/c2ccc(-c3nc4ccccc4s3)o2)SC1=S	24	-	-	-	-
CC12CCC(C(=O)N(CC(O)CN3CCCCC3)C1=O)C2(C)C (configuration not stated)	-	-	-	-	-
C=CCn1c(SCC(=O)NCc2ccco2)nnc1-c1ccc2ccccc2n1	-	-	-	-	-
O=C(c1c(F)cccc1F)N(Cc1ccccn1)C1CC1	-	-	-	-	-
COc1ccc(NC(=O)N[C@@H](CCSC)C(=O)O)cc1Cl	-	-	-	-	-
CCOC(=O)C1=C(c2ccccc2)N=c2s/c(=C\c3ccco3)c(=O)n2C1c1cccs1 (configuration not stated)	-	21	-	-	-
